Reference: ChEMBL document CHEMBL3112521, “Design, synthesis and biological evaluation of (E)-2-(2-arylhydrazinyl)quinoxalines, a promising and potent new class of anticancer agents” (Bioorg Med Chem Lett, 2014)

The compounds below were run on OVCAR-8 (assay: Cytotoxicity against human OVCAR8 cells assessed as growth inhibition at 5 ug/ml by MTT assay). Details: read-out: GI.
Type: functional
In short: (§1)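 Single-concentration MTT screen at 5 µg/mL across SF-295 (glioblastoma), OVCAR-8 (ovary) and HCT-116 (colon) cells. Read-out is percent growth inhibition, reported with sd.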

Row | Compound | inhibition of growth at 5 µg/mL
1 | Brc1ccccc1/C=N/Nc1cnc2ccccc2n1 | 18%
2 | Brc1cccc(/C=N/Nc2cnc3ccccc3n2)c1 | 0%
3 | Brc1ccc(/C=N/Nc2cnc3ccccc3n2)cc1 | 18.2%
4 | O=[N+]([O-])c1ccccc1/C=N/Nc1cnc2ccccc2n1 | 21.8%
5 | O=[N+]([O-])c1cccc(/C=N/Nc2cnc3ccccc3n2)c1 | 16.9%
6 | O=[N+]([O-])c1ccc(/C=N/Nc2cnc3ccccc3n2)cc1 | 40.6%
7 | Cc1ccccc1/C=N/Nc1cnc2ccccc2n1 | 17.8%
8 | Cc1cccc(/C=N/Nc2cnc3ccccc3n2)c1 | 39.9%
9 | Cc1ccc(/C=N/Nc2cnc3ccccc3n2)cc1 | 29%
10 | N#Cc1cccc(/C=N/Nc2cnc3ccccc3n2)c1 | 11.5%
11 | N#Cc1ccc(/C=N/Nc2cnc3ccccc3n2)cc1 | 50.9%
12 | Oc1ccccc1/C=N/Nc1cnc2ccccc2n1 | 95.4%
13 | Oc1cccc(/C=N/Nc2cnc3ccccc3n2)c1 | 51.5%
14 | Oc1ccc(/C=N/Nc2cnc3ccccc3n2)cc1 | 67.3%
15 | Oc1cccc(/C=N/Nc2cnc3ccccc3n2)c1O | 97.9%
16 | Oc1ccc(/C=N/Nc2cnc3ccccc3n2)c(O)c1 | 84.2%
17 | Oc1ccc(O)c(/C=N/Nc2cnc3ccccc3n2)c1 | 60.5%
18 | Oc1ccc(/C=N/Nc2cnc3ccccc3n2)cc1O | 46.3%
19 | Oc1cc(/C=N/Nc2cnc3ccccc3n2)cc(O)c1O | 12.8%
20 | COc1ccccc1/C=N/Nc1cnc2ccccc2n1 | 21%
21 | COc1cccc(/C=N/Nc2cnc3ccccc3n2)c1 | 41.6%
22 | COc1ccc(/C=N/Nc2cnc3ccccc3n2)cc1 | 14.4%
23 | COc1cccc(/C=N/Nc2cnc3ccccc3n2)c1OC | 0%
24 | COc1ccc(/C=N/Nc2cnc3ccccc3n2)c(OC)c1 | 7.19%

What follows are compounds tested on OVCAR-8 (assay: Cytotoxicity against human OVCAR8 cells assessed as growth inhibition by MTT assay). Details: not given.
Type: functional, cell-based
In short: (§2)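 Dose-response on HCT-116, OVCAR-8, HL-60 (leukemia) and SF-295 cells, with doxorubicin as positive control. IC50 is taken as the concentration inducing 50% inhibition of cell growth. Data come from three independent experiments, each run in triplicate.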

Row | Compound | IC50
25 | Oc1ccccc1/C=N/Nc1cnc2ccccc2n1 | 3470 nM
26 | Oc1cccc(/C=N/Nc2cnc3ccccc3n2)c1O | 1060 nM

These compounds were tested on HCT-116 (assay: Cytotoxicity against human HCT116 cells assessed as growth inhibition by MTT assay). Details: not given.
Type: functional, cell-based
In short: as §2

Row | Compound | IC50
27 | Oc1ccccc1/C=N/Nc1cnc2ccccc2n1 | 4940 nM
28 | Oc1cccc(/C=N/Nc2cnc3ccccc3n2)c1O | 1760 nM

Each compound was assayed on HCT-116 (assay: Cytotoxicity against human HCT116 cells assessed as growth inhibition at 5 ug/ml by MTT assay). Details: read-out: GI.
Type: functional
In short: as §1

Row | Compound | inhibition of growth at 5 µg/mL
29 | Brc1ccccc1/C=N/Nc1cnc2ccccc2n1 | 23.6%
30 | Brc1cccc(/C=N/Nc2cnc3ccccc3n2)c1 | 0%
31 | Brc1ccc(/C=N/Nc2cnc3ccccc3n2)cc1 | 23.2%
32 | O=[N+]([O-])c1ccccc1/C=N/Nc1cnc2ccccc2n1 | 23%
33 | O=[N+]([O-])c1cccc(/C=N/Nc2cnc3ccccc3n2)c1 | 21%
34 | O=[N+]([O-])c1ccc(/C=N/Nc2cnc3ccccc3n2)cc1 | 18.6%
35 | Cc1ccccc1/C=N/Nc1cnc2ccccc2n1 | 28.7%
36 | Cc1cccc(/C=N/Nc2cnc3ccccc3n2)c1 | 33.4%
37 | Cc1ccc(/C=N/Nc2cnc3ccccc3n2)cc1 | 19.6%
38 | N#Cc1cccc(/C=N/Nc2cnc3ccccc3n2)c1 | 30.7%
39 | N#Cc1ccc(/C=N/Nc2cnc3ccccc3n2)cc1 | 31.6%
40 | Oc1ccccc1/C=N/Nc1cnc2ccccc2n1 | 77%
41 | Oc1cccc(/C=N/Nc2cnc3ccccc3n2)c1 | 29.6%
42 | Oc1ccc(/C=N/Nc2cnc3ccccc3n2)cc1 | 20.2%
43 | Oc1cccc(/C=N/Nc2cnc3ccccc3n2)c1O | 84%
44 | Oc1ccc(/C=N/Nc2cnc3ccccc3n2)c(O)c1 | 85.1%
45 | Oc1ccc(O)c(/C=N/Nc2cnc3ccccc3n2)c1 | 89.2%
46 | Oc1ccc(/C=N/Nc2cnc3ccccc3n2)cc1O | 69.4%
47 | Oc1cc(/C=N/Nc2cnc3ccccc3n2)cc(O)c1O | 14.9%
48 | COc1ccccc1/C=N/Nc1cnc2ccccc2n1 | 4.45%
49 | COc1cccc(/C=N/Nc2cnc3ccccc3n2)c1 | 14.5%
50 | COc1ccc(/C=N/Nc2cnc3ccccc3n2)cc1 | -43.6%
51 | COc1cccc(/C=N/Nc2cnc3ccccc3n2)c1OC | 0%
52 | COc1ccc(/C=N/Nc2cnc3ccccc3n2)c(OC)c1 | 12.8%

Each compound was assayed on SF-295 (assay: Cytotoxicity against human SF295 cells assessed as growth inhibition at 5 ug/ml by MTT assay). Details: read-out: GI.
Type: functional
In short: as §1

Row | Compound | inhibition of growth at 5 µg/mL
53 | Brc1ccccc1/C=N/Nc1cnc2ccccc2n1 | 35.2%
54 | Brc1cccc(/C=N/Nc2cnc3ccccc3n2)c1 | 14.2%
55 | Brc1ccc(/C=N/Nc2cnc3ccccc3n2)cc1 | 33.5%
56 | O=[N+]([O-])c1ccccc1/C=N/Nc1cnc2ccccc2n1 | 21.9%
57 | O=[N+]([O-])c1cccc(/C=N/Nc2cnc3ccccc3n2)c1 | 23.4%
58 | O=[N+]([O-])c1ccc(/C=N/Nc2cnc3ccccc3n2)cc1 | 27%
59 | Cc1ccccc1/C=N/Nc1cnc2ccccc2n1 | 46.4%
60 | Cc1cccc(/C=N/Nc2cnc3ccccc3n2)c1 | 39.8%
61 | Cc1ccc(/C=N/Nc2cnc3ccccc3n2)cc1 | 18.1%
62 | N#Cc1cccc(/C=N/Nc2cnc3ccccc3n2)c1 | 44.5%
63 | N#Cc1ccc(/C=N/Nc2cnc3ccccc3n2)cc1 | 16%
64 | Oc1ccccc1/C=N/Nc1cnc2ccccc2n1 | 61.5%
65 | Oc1cccc(/C=N/Nc2cnc3ccccc3n2)c1 | 27.5%
66 | Oc1ccc(/C=N/Nc2cnc3ccccc3n2)cc1 | 39.4%
67 | Oc1cccc(/C=N/Nc2cnc3ccccc3n2)c1O | 81.2%
68 | Oc1ccc(/C=N/Nc2cnc3ccccc3n2)c(O)c1 | 85.3%
69 | Oc1ccc(O)c(/C=N/Nc2cnc3ccccc3n2)c1 | 50.7%
70 | Oc1ccc(/C=N/Nc2cnc3ccccc3n2)cc1O | 47.6%
71 | Oc1cc(/C=N/Nc2cnc3ccccc3n2)cc(O)c1O | 37.8%
72 | COc1ccccc1/C=N/Nc1cnc2ccccc2n1 | 21.8%
73 | COc1cccc(/C=N/Nc2cnc3ccccc3n2)c1 | 35.8%
74 | COc1ccc(/C=N/Nc2cnc3ccccc3n2)cc1 | 0.52%
75 | COc1cccc(/C=N/Nc2cnc3ccccc3n2)c1OC | 22.2%
76 | COc1ccc(/C=N/Nc2cnc3ccccc3n2)c(OC)c1 | 46.9%

What follows are compounds tested on SF-295 (assay: Cytotoxicity against human SF295 cells assessed as growth inhibition by MTT assay). Details: not given.
Type: functional, cell-based
In short: as §2

Row | Compound | IC50
77 | Oc1ccccc1/C=N/Nc1cnc2ccccc2n1 | 2310 nM
78 | Oc1cccc(/C=N/Nc2cnc3ccccc3n2)c1O | 1260 nM

Each compound was assayed on HL-60 (assay: Cytotoxicity against human HL60 cells assessed as growth inhibition by MTT assay). Details: not given.
Type: functional, cell-based
In short: as §2

Row | Compound | IC50
79 | Oc1ccccc1/C=N/Nc1cnc2ccccc2n1 | 819 nM
80 | Oc1cccc(/C=N/Nc2cnc3ccccc3n2)c1O | 316 nM
